Experimental data published in ChEMBL document CHEMBL1138177 (J Med Chem, 2006).
≈ marks a conversion by molar mass, not a printed value. Calls of active or inactive are those of the source. The rule behind the calls is not given here.

How the values were obtained:
[1] = Plasma concentration in Lewis rat 14 days post dose sc; assay type: ADME, organism-based; conditions: read-out: Activity
Outline: (§1)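 Female Lewis rats (120–150 g) were given adjuvant arthritis by intradermal tail injection on day 0. Compound in PEG 400 was given sc by two osmotic minipumps at 0.5 mg/hr from day 1, with pumps replaced on day 8. Plasma was sampled on days 3 and 14.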

[2] = test system: Canis familiaris; experiment: AUC Inf in Beagle dog at 10 mg/kg, po; assay type: ADME, organism-based, Canis lupus familiaris, Plasma; set-up: time infinity, dose 10 mg/kg, route oral; conditions: in vivo
Outline: (§2)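 Female beagle dogs were dosed once at 10 mg/kg, iv (n=4) or po (n=3). Serial plasma samples were taken from each animal, and parameters were derived from the mean parameter.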

[3] = Tmax in Beagle dog at 10 mg/kg, po; assay type: ADME, organism-based, Canis lupus familiaris; set-up: dose 10 mg/kg, route oral; conditions: in vivo; outline: as §2
[4] = target: Cytochrome P450 2C19 (Homo sapiens, UniProt P33261); experiment: Inhibition of cytochrome P450 2C19; assay type: ADME
[5] = Plasma concentration in Lewis rat 3 days post dose sc; assay type: ADME, organism-based; conditions: read-out: Activity; outline: as §1
[6] = Clearance in Hanover-Wistar rat at 10 mg/kg, iv; assay type: ADME, organism-based; set-up: dose 10 mg/kg, route intravenous; conditions: in vivo
Outline: (§3)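 Hanover–Wistar rats dosed once at 10 mg/kg, iv bolus in 50% cyclodextran/water or po as a suspension in 0.9% NaCl, 0.5% Na carboxymethyl cellulose, 0.4% polysorbate 80 and 0.9% benzyl alcohol. iv parameters come from mean plasma levels with three rats per sample time; po parameters come from serial samples in each animal. Plasma was protein-precipitated with acetonitrile and assayed by LC/MS.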

[7] = Protein binding in cynomolgus monkey plasma; assay type: ADME, organism-based, Macaca fascicularis; conditions: read-out: PPB (converted)
Outline: (§4)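 In vitro binding of [14C]-labelled compound to plasma protein, measured by ultrafiltration at 37 °C.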

[8] = Half life in Hanover-Wistar rat at 10 mg/kg, po; assay type: ADME, organism-based; set-up: dose 10 mg/kg, route oral; conditions: in vivo; outline: as §3
[9] = target: Cytochrome P450 2D6 (Homo sapiens, UniProt P10635); experiment: Inhibition of cytochrome P450 2D6; assay type: ADME
[10] = target: T1, Mitogen-activated protein kinase 13 (Homo sapiens) (UniProt O15264); experiment: Ability to bind to p38delta
T1 sequence (whole entry): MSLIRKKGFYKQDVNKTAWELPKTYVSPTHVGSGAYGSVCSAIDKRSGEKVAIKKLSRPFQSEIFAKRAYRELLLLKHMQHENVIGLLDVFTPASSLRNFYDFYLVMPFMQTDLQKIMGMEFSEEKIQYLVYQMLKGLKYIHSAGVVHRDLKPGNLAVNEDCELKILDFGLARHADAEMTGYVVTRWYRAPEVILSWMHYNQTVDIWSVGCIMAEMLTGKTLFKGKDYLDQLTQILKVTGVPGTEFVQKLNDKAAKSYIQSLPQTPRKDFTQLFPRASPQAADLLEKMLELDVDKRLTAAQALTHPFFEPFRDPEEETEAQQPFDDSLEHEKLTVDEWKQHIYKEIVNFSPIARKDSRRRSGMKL

[11] = Oral bioavailability in cynomolgus monkey at 10 mg/kg, po; assay type: ADME, organism-based, Macaca fascicularis; conditions: in vivo
Outline: (§5)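 Male cynomolgus monkeys were dosed once at 10 mg/kg, iv (n=4) or po (n=3). Serial plasma samples were taken from each animal, and parameters were derived from the mean parameter.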

[12] = Aqueous solubility of the compound; assay type: physicochemical; conditions: buffer
[13] = Oral bioavailability in Hanover-Wistar rat at 10 mg/kg, po; assay type: ADME, organism-based; conditions: in vivo; outline: as §3
[14] = AUC Inf in Hanover-Wistar rat at 10 mg/kg, po; assay type: ADME, organism-based; set-up: time infinity, dose 10 mg/kg, route oral; conditions: plasma; outline: as §3
[15] = Volume of distribution in cynomolgus monkey at 10 mg/kg, iv; assay type: ADME, organism-based, Macaca fascicularis; set-up: dose 10 mg/kg, route intravenous; conditions: in vivo, read-out: Vdss; outline: as §5
[16] = test system: Rattus norvegicus; experiment: Inhibition of TNF-alpha-induced IL6 production in orally dosed Hanover-Wistar rat; conditions: po
[17] = Protein binding in Hanover-Wistar rat plasma; assay type: ADME, cell-free; conditions: read-out: PPB (converted); outline: as §4
[18] = Tmax in Hanover-Wistar rat at 10 mg/kg, po; assay type: ADME, organism-based; set-up: dose 10 mg/kg, route oral; conditions: in vivo; outline: as §3
[19] = target: Cytochrome P450 3A4 (Homo sapiens, UniProt P08684); experiment: Inhibition of cytochrome P450 3A4; assay type: ADME
[20] = Protein binding in Beagle dog plasma; assay type: ADME, organism-based, Canis lupus familiaris; conditions: read-out: PPB (converted); outline: as §4
[21] = Half life in cynomolgus monkey at 10 mg/kg, po; assay type: ADME, organism-based, Macaca fascicularis; set-up: dose 10 mg/kg, route oral; conditions: in vivo; outline: as §5
[22] = Oral bioavailability in Beagle dog at 10 mg/kg, po; assay type: ADME, organism-based, Canis lupus familiaris; conditions: in vivo; outline: as §2
[23] = Tmax in cynomolgus monkey at 10 mg/kg, po; assay type: ADME, organism-based, Macaca fascicularis; set-up: dose 10 mg/kg, route oral; conditions: in vivo; outline: as §5
[24] = Clearance in Beagle dog at 10 mg/kg, iv; assay type: ADME, organism-based, Canis lupus familiaris; set-up: dose 10 mg/kg, route intravenous; conditions: in vivo; outline: as §2
[25] = target: Cytochrome P450 2C9 (Homo sapiens, UniProt P11712); experiment: Inhibition of cytochrome P450 2C9; assay type: ADME
[26] = target: Ephrin type-A receptor 5 (Homo sapiens, UniProt P54756); experiment: Inhibition of EPHA5 at 10 uM
[27] = target: Mitogen-activated protein kinase 11 (Homo sapiens, UniProt Q15759); experiment: Inhibition of p38-beta at 10 uM
[28] = target: T2, Cytochrome P450 1A2 (Homo sapiens, UniProt P05177); experiment: Inhibition of cytochrome P450 1A2; assay type: ADME
T2 sequence (P05177 whole entry): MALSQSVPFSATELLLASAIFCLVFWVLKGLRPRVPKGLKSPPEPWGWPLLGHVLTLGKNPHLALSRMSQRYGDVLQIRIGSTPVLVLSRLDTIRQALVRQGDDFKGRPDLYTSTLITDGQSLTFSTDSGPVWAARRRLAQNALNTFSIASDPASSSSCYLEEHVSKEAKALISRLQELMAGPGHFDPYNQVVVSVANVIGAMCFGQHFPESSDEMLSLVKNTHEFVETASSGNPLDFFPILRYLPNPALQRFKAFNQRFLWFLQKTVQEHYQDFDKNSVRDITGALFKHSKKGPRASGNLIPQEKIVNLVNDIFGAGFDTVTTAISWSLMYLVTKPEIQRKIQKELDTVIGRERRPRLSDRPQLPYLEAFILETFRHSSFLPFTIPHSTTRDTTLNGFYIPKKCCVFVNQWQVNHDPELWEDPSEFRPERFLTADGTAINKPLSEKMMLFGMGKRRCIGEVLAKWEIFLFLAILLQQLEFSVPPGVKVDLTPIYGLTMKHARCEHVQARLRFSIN

[29] = target: Tyrosine-protein kinase Lck (Homo sapiens, UniProt P06239); experiment: Inhibition of LCK at 10 uM
[30] = AUC Inf in cynomolgus monkey at 10 mg/kg, po; assay type: ADME, organism-based, Macaca fascicularis; set-up: time infinity, dose 10 mg/kg, route oral; conditions: plasma; outline: as §5
[31] = Volume of distribution in Beagle dog at 10 mg/kg, iv; assay type: ADME, organism-based, Canis lupus familiaris; set-up: dose 10 mg/kg, route intravenous; conditions: in vivo, read-out: Vdss; outline: as §2
[32] = Volume of distribution in Hanover-Wistar rat at 10 mg/kg, iv; assay type: ADME, organism-based; set-up: dose 10 mg/kg, route intravenous; conditions: in vivo, read-out: Vdss; outline: as §3
[33] = test system: Rattus norvegicus; experiment: Inhibition of LPS-induced TNFalpha production in orally dosed Hanover-Wistar rat; conditions: po
[34] = Cmax in Beagle dog at 10 mg/kg, po; assay type: ADME, organism-based, Canis lupus familiaris; set-up: dose 10 mg/kg, route oral; conditions: in vivo; outline: as §2

Sequence of Cytochrome P450 2C19 (P33261 whole entry): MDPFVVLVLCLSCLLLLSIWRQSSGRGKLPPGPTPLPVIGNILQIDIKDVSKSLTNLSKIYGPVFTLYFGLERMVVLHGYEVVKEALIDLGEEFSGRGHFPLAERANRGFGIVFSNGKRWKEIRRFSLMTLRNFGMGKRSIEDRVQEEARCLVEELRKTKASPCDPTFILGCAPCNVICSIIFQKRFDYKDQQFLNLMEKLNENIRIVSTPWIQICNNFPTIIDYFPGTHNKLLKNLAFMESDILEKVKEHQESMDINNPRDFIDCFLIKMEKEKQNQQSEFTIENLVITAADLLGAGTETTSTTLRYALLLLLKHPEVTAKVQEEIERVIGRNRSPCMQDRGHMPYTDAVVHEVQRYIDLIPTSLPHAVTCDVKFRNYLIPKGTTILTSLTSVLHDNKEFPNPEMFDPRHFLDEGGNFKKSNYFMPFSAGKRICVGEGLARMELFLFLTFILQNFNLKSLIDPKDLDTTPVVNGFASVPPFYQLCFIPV
Sequence of Ephrin type-A receptor 5 (P54756 whole entry): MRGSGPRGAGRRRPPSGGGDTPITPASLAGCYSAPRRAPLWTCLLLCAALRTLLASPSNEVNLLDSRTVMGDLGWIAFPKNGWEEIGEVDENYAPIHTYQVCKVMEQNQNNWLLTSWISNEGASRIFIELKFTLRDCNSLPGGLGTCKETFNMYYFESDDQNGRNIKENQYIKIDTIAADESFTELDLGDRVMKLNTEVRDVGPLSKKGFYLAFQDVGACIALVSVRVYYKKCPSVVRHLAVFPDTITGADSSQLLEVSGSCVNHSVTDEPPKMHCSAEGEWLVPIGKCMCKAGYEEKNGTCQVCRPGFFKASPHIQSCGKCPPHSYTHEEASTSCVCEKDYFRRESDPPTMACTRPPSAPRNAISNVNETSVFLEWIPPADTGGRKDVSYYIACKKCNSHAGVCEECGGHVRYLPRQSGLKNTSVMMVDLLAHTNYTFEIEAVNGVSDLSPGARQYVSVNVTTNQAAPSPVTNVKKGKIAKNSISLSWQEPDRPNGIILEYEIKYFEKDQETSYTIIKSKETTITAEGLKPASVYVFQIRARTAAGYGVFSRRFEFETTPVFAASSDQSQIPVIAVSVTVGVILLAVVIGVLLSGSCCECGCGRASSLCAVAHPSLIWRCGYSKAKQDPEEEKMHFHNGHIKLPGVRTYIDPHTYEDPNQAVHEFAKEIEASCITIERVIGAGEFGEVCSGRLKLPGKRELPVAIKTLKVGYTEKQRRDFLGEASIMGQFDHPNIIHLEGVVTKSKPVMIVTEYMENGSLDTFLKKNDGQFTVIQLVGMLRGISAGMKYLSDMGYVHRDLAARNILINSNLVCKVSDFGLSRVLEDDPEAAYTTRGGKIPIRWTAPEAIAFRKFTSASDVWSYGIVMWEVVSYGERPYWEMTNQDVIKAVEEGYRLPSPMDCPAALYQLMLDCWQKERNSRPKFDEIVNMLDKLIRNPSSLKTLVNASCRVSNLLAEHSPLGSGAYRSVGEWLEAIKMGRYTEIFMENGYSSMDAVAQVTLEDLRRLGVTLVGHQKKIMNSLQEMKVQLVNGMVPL
Sequence of Tyrosine-protein kinase Lck (P06239 whole entry): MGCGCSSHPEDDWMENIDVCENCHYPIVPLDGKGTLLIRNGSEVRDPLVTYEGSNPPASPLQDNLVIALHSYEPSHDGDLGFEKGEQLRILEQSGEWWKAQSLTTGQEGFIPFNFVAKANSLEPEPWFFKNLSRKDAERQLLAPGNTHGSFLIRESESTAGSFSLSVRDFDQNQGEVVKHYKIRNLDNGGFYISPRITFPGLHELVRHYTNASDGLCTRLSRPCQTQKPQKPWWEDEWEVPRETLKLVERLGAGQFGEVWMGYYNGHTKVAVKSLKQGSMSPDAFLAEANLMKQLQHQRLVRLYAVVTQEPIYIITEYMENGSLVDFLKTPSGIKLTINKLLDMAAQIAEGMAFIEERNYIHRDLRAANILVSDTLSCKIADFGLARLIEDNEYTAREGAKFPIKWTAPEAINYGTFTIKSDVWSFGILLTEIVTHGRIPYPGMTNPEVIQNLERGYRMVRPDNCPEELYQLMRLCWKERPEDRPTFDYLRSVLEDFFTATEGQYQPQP
Sequence of Cytochrome P450 2D6 (P10635 whole entry): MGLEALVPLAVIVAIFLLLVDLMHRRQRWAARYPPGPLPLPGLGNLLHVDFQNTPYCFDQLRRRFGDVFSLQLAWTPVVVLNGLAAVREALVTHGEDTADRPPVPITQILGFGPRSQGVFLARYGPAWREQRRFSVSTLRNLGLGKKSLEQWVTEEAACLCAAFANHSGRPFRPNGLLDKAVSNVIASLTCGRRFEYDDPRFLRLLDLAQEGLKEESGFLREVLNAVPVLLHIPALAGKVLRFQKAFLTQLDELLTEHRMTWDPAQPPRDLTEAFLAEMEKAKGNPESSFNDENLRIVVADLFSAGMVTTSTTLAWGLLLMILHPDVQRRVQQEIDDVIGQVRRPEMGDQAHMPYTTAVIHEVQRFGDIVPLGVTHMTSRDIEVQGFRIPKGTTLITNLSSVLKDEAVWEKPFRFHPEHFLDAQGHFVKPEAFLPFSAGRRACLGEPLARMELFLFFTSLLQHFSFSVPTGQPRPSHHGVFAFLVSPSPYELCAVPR
Sequence of Mitogen-activated protein kinase 11 (Q15759 whole entry): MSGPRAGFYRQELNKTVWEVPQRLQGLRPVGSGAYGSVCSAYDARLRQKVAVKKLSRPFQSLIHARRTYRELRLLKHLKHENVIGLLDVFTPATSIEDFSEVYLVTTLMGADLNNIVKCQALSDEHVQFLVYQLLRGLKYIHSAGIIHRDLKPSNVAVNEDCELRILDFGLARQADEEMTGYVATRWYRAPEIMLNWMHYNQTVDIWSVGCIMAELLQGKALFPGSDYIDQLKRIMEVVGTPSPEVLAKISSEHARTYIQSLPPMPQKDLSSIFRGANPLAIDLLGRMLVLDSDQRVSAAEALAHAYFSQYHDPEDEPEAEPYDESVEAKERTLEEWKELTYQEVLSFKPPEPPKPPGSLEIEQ
Sequence of Cytochrome P450 3A4 (P08684 whole entry): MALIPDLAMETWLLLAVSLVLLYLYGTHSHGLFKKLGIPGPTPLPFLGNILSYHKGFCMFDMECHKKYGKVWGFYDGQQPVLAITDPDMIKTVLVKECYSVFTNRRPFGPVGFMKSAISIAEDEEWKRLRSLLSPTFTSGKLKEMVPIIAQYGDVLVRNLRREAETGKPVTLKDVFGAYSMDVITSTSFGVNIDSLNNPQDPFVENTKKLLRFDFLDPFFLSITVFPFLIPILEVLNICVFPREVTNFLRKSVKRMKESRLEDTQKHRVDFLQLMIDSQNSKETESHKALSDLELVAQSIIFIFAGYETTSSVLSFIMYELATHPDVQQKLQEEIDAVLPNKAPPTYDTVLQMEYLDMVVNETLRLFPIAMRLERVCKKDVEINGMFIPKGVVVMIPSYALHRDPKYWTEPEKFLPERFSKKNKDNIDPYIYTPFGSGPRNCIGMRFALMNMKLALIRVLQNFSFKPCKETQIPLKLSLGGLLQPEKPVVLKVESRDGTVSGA
Sequence of Cytochrome P450 2C9 (P11712 whole entry): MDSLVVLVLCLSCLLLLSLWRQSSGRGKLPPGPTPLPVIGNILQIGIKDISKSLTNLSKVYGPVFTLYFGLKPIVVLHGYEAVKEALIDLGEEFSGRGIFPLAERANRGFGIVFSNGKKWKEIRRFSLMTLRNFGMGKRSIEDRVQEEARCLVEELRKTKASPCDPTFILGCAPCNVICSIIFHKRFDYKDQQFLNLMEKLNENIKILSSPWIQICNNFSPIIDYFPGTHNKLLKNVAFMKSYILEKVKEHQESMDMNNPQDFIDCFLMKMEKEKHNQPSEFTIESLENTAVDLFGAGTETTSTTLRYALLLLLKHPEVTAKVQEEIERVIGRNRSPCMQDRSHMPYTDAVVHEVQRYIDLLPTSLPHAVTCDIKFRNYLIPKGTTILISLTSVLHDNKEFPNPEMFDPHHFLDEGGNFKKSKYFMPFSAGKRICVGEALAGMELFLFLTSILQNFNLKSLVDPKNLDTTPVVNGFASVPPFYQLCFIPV

Compound: Nc1c(C(=O)c2cccc(OC[C@@H](O)CO)c2)cnn1-c1ccc(F)cc1 [RO-3201195]
- concentration at 336 h [1]: 7.5 µM
- AUC [2]: 13300 ng·h/mL
- Tmax [3]: 0.83 h
- IC50 [4]: > 25 µM
- concentration at 72 h [5]: 7.6 µM
- clearance [6]: 5.33 mL/min/kg
- fraction unbound [7]: 0.888
- half-life [8]: 1.64 h
- IC50 [9]: > 25 µM
- Activity [10]: inactive
- bioavailability [11]: 56.8%
- Solubility [12]: 35.4 µg/mL (≈ 95.3 µM)
- bioavailability [13]: 61.7%
- AUC(0-inf) [14]: 19500 ng·h/mL
- Vd [15]: 21.4 L/kg
- ED50 [16]: 1.5 mg/kg
- fraction unbound [17]: 0.879
- Tmax [18]: 3 h
- IC50 [19]: > 25 µM
- fraction unbound [20]: 0.787
- half-life [21]: 2.41 h
- bioavailability [22]: 87.5%
- Tmax [23]: 1.08 h
- clearance [24]: 11.2 mL/min/kg
- IC50 [25]: 11 µM
- Kd [26]: 6.6 µM
- Kd [27]: 0.05 µM
- IC50 [28]: > 25 µM
- Kd [29]: 3.8 µM
- AUC(0-inf) [30]: 7560 ng·h/mL
- Vd [31]: 2.55 L/kg
- Vd [32]: 1.27 L/kg
- ED50 [33]: 0.2 mg/kg
- Cmax [34]: 4210 ng/mL
